Reference: ChEMBL document CHEMBL1143625, “Bisphosphonate inhibitors of Toxoplasma gondi growth: in vitro, QSAR, and in vivo investigations” (J Med Chem, 2005)

Experiments:
HFF [1] = assay: Inhibitory concentration against the growth of Toxoplasma gondii overexpressing FPPS enzyme in human foreskin fibroblast monolayer cells; (control = 2.4 uM, experiment 3); type: functional, cell-based
Method in brief: (§1)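 FPPS-overexpressing T. gondii line: 2F clone tachyzoites (beta-galactosidase) electroporated with 50 µg ptubTgFPPS-FLAG/sagCAT. Stable lines were selected with 20 µM chloramphenicol and cloned by limiting dilution, giving 4-5-fold more FPPS by Western blot. Assay: compounds serially diluted in medium on confluent HFF; 10^4 tachyzoites/mL (filtered 3 µm, needle-passed); 48 h at 37 °C. Lysis, then CPRG read at 570 nm; IC50 from rectangular hyperbolic fit of % inhibition.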

HFF [2] = assay: Inhibitory concentration against the growth of Toxoplasma gondii overexpressing FPPS enzyme in human foreskin fibroblast monolayer cells; (control = 2.2 uM, experiment 1); type: functional, cell-based; method in brief: as §1
[3] = In vitro inhibitory concentration against the growth of Toxoplasma gondii in human foreskin fibroblast monolayer cells (HFF cells); type: functional, cell-based
Method in brief: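 T. gondii 2F clone tachyzoites expressing β-galactosidase, kept in HFF in DMEM with 10% FBS, 2 mM glutamine and 1 mM pyruvate. Confluent HFF monolayers were given serially diluted drug in medium, then 10^4 filtered, needle-passed tachyzoites/mL, and held 48 h at 37 °C. Cells were lysed at 50 °C, and CPRG turnover was read at 570 nm. IC50 came from a hyperbolic fit of % inhibition against concentration.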

HFF [4] = assay: Inhibitory concentration against the growth of Toxoplasma gondii overexpressing FPPS enzyme in human foreskin fibroblast monolayer cells; (control = 2.5 uM, experiment 2); type: functional, cell-based; method in brief: as §1
[5] = Therapeutic index (TI) value as ratio of lethal dose (LD50) to the inhibitory concentration (IC50); type: cell-based; conditions: human, KB cells; read-out: TI
KB = assay: Lethal dose required to inhibit the growth of human KB (nasopharyngeal carcinoma) cell line; type: functional; conditions: read-out: LD50 (the source's name)
HFF [6] = assay: Inhibitory concentration against the growth of Toxoplasma gondii overexpressing FPPS enzyme in human foreskin fibroblast monolayer cells; (control = 0.12 uM, experiment 1); type: functional, cell-based; method in brief: as §1
HFF [7] = assay: Inhibitory concentration against the growth of Toxoplasma gondii overexpressing FPPS enzyme in human foreskin fibroblast monolayer cells; (control = 0.30 uM, experiment 2); type: functional, cell-based; method in brief: as §1
HFF [8] = assay: Inhibitory concentration against the growth of Toxoplasma gondii overexpressing FPPS enzyme in human foreskin fibroblast monolayer cells; (control = 0.28 uM, experiment 3); type: functional, cell-based; method in brief: as §1
HFF [9] = assay: Inhibitory concentration against the growth of Toxoplasma gondii overexpressing FPPS enzyme in human foreskin fibroblast monolayer cells; (control = 0.55 uM, experiment 3); type: functional, cell-based; method in brief: as §1
HFF [10] = assay: Inhibitory concentration against the growth of Toxoplasma gondii overexpressing FPPS enzyme in human foreskin fibroblast monolayer cells; (control = 0.62 uM, experiment 1); type: functional, cell-based; method in brief: as §1
HFF [11] = assay: Inhibitory concentration against the growth of Toxoplasma gondii overexpressing FPPS enzyme in human foreskin fibroblast monolayer cells; (control = 0.15 uM, experiment 2); type: functional, cell-based; method in brief: as §1
HFF [12] = assay: Inhibitory concentration against the growth of Toxoplasma gondii overexpressing FPPS enzyme in human foreskin fibroblast monolayer cells; (control = 0.29 uM); type: functional, cell-based; method in brief: as §1
HFF [13] = assay: Inhibitory concentration against the growth of Toxoplasma gondii overexpressing FPPS enzyme in human foreskin fibroblast monolayer cells; (control = 0.60 uM, experiment 1); type: functional, cell-based; method in brief: as §1
HFF [14] = assay: Inhibitory concentration against the growth of Toxoplasma gondii overexpressing FPPS enzyme in human foreskin fibroblast monolayer cells; (control = 1.1 uM, experiment 2); type: functional, cell-based; method in brief: as §1
HFF [15] = assay: Inhibitory concentration against the growth of Toxoplasma gondii overexpressing FPPS enzyme in human foreskin fibroblast monolayer cells; (control = 0.79 uM, experiment 3); type: functional, cell-based; method in brief: as §1

SMILES	IC50 [3]	selectivity ratio [5]	CC50 (KB)	further results
CCCCCCCCC(O)(P(=O)(O)O)P(=O)(O)O	2.38 µM	–	–	IC50 (HFF [1]): 5.8 µM; IC50 (HFF [2]): 3.3 µM; IC50 (HFF [4]): 5.8 µM
O=P(O)(O)C(Nc1ccnc(O)c1)P(=O)(O)O	17.4 µM	14.8	257 µM	–
O=P(O)(O)C(O)(CC1=NC=NC1)P(=O)(O)O	6.7 µM	6.12	41 µM	–
O=P(O)(O)C(Sc1ccccn1)P(=O)(O)O	51.2 µM	–	–	–
O=[N+]([O-])c1cccc(CC(O)(P(=O)(O)O)P(=O)(O)O)c1	47.9 µM	–	–	–
Cc1cccc(CC(O)(P(=O)(O)O)P(=O)(O)O)c1	36.4 µM	–	–	–
O=P(O)(O)C(Nc1cccc(Cc2ccccc2)c1)P(=O)(O)O	56.2 µM	–	–	–
O=P(O)(O)C(O)(Cc1cccc2ccccc12)P(=O)(O)O	68.8 µM	–	–	–
C[C@H](NC(P(=O)(O)O)P(=O)(O)O)c1cccc2ccccc12	55.1 µM	–	–	–
CCc1cccc(NC(P(=O)(O)O)P(=O)(O)O)n1	218 µM	–	–	–
O=P(O)(O)C(O)(Cn1cnc2ccccc21)P(=O)(O)O	4.5 µM	–	–	–
CCC(C)NC(P(=O)(O)O)P(=O)(O)O (stereo not drawn)	164 µM	–	–	–
O=P(O)(O)C(Nc1nccc2ccccc12)P(=O)(O)O	20.9 µM	32.2	673 µM	–
O=P(O)(O)C(Nc1ccccn1)P(=O)(O)O	44.6 µM	10.4	465 µM	–
Cc1csc(NC(P(=O)(O)O)P(=O)(O)O)n1	30.9 µM	–	–	–
O=P(O)(O)C(O)(CCc1cccnc1)P(=O)(O)O	147 µM	> 5.46	> 804 µM	–
CCCCCCCC(O)(P(=O)(O)O)P(=O)(O)O	13.8 µM	21.9	302 µM	–
NCCCCC(O)(P(=O)(O)O)P(=O)(O)O	126 µM	0.72	91 µM	–
CCCCCCCCCCC(O)(P(=O)(O)O)P(=O)(O)O	0.28 µM	> 2950	> 826 µM	IC50 (HFF [6]): 1.1 µM; IC50 (HFF [7]): 1.2 µM; IC50 (HFF [8]): 1.7 µM
CCCCC(O)(P(=O)(O)O)P(=O)(O)O	150 µM	> 6.95	> 1040 µM	–
O=P(O)(O)C(Nc1cccnc1)P(=O)(O)O	42 µM	18.6	782 µM	–

SMILES	IC50 [3]	selectivity ratio [5]	CC50 (KB)	further results
CC(C)(C)c1cccc(NC(P(=O)(O)O)P(=O)(O)O)c1	157 µM	–	–	–
CC1CCCCN1C(P(=O)(O)O)P(=O)(O)O (stereo not drawn)	132 µM	–	–	–
CC(C)c1cccc(NC(P(=O)(O)O)P(=O)(O)O)c1	160 µM	–	–	–
CN(Cc1ccccc1)C(P(=O)(O)O)P(=O)(O)O	76.7 µM	–	–	–
Cc1ccnc(N(Cc2ccccc2)C(P(=O)(O)O)P(=O)(O)O)c1	226 µM	–	–	–
C[C@@H](NC(P(=O)(O)O)P(=O)(O)O)c1cccc2ccccc12	63.2 µM	–	–	–
Nc1ccc(CC(O)(P(=O)(O)O)P(=O)(O)O)cc1	80.3 µM	2.71	218 µM	–
O=P(O)(O)C(O)(Cc1ccccn1)P(=O)(O)O	8.11 µM	1.71	13.9 µM	–
O=P(O)(O)C(N1CCCCC1)P(=O)(O)O	51.2 µM	> 21.9	> 1120 µM	–
Cc1cc(C)nc(NC(P(=O)(O)O)P(=O)(O)O)c1	235 µM	2.7	633 µM	–
CCCCCCCCCC(O)(P(=O)(O)O)P(=O)(O)O	0.55 µM	> 1620	> 892 µM	IC50 (HFF [9]): 1.7 µM; IC50 (HFF [10]): 1.9 µM; IC50 (HFF [11]): 0.57 µM
Cc1cccnc1NC(P(=O)(O)O)P(=O)(O)O	44.5 µM	4.02	179 µM	–
CCCCCCC(O)(P(=O)(O)O)P(=O)(O)O	25.3 µM	4.23	107 µM	–
O=P(O)(O)C(O)(CSc1ccncc1)P(=O)(O)O	72.5 µM	> 10.3	> 746 µM	–
Cc1ccnc(NC(P(=O)(O)O)P(=O)(O)O)c1	59 µM	2.32	137 µM	–
O=P(O)(O)C(O)(Cc1ccncc1)P(=O)(O)O	3.5 µM	48.9	171 µM	–
CCC(C)CNC(P(=O)(O)O)P(=O)(O)O (stereo not drawn)	36.6 µM	10.8	394 µM	–
O=P(O)(O)C(O)(Cc1ccccc1)P(=O)(O)O	90.2 µM	> 10.3	> 931 µM	–
O=P(O)(O)C(Nc1ccc(Cl)cc1Cl)P(=O)(O)O [2,4-DICHLOROPHENYLAMINOMETHYLENEBISPHOSPHONIC ACID]	154 µM	–	–	–
CCCCN(CC)C(P(=O)(O)O)P(=O)(O)O [(BUTYL(ETHYL)AMINO)METHYLENEDIPHOSPHONIC ACID]	132 µM	> 7.99	> 1060 µM	–
CCCCNC(P(=O)(O)O)P(=O)(O)O [(BUTYLAMINO)METHYLENEDIPHOSPHONIC ACID]	76.1 µM	2.78	212 µM	–

SMILES	IC50 [3]	selectivity ratio [5]	CC50 (KB)	further results
O=P(O)(O)C(NC1CCC1)P(=O)(O)O [(CYCLOBUTYLAMINO)METHYLENEDIPHOSPHONIC ACID]	121 µM	2.15	260 µM	–
O=P(O)(O)C(NC1CCCCCCC1)P(=O)(O)O [(CYCLOOCTYLAMINO)METHYLENEDIPHOSPHONIC ACID]	43.2 µM	8.19	354 µM	–
O=P(O)(O)C(NC1CCCC1)P(=O)(O)O [(CYCLOPENTYLAMINO)METHYLENEDIPHOSPHONIC ACID]	68.4 µM	9.19	629 µM	–
O=P(O)(O)C(NC1CC1)P(=O)(O)O [(CYCLOPROPYLAMINO)METHYLENEDIPHOSPHONIC ACID]	23.1 µM	10.7	246 µM	–
O=P(O)(O)C(N(C1CCCCC1)C1CCCCC1)P(=O)(O)O [(DICYCLOHEXYLAMINO)METHYLENEDIPHOSPHONIC ACID]	42.1 µM	> 20.1	> 844 µM	–
CC(C)CCNC(P(=O)(O)O)P(=O)(O)O [(ISOPENTYLAMINO)METHYLENEDIPHOSPHONIC ACID]	135 µM	3.56	480 µM	–
CCCCCCCCCNC(P(=O)(O)O)P(=O)(O)O [(NONYLAMINO)METHYLENEDIPHOSPHONIC ACID]	8.89 µM	> 103	> 919 µM	–
CCCNC(P(=O)(O)O)P(=O)(O)O [(PROPYLAMINO)METHYLENEDIPHOSPHONIC ACID]	69.2 µM	7.21	499 µM	–
NCCCC(O)(P(=O)(O)O)P(=O)(O)O [ALENDRONIC ACID]	109 µM	–	–	–
O=C1C(O)=C([C@H]2CC[C@H](c3ccc(Cl)cc3)CC2)C(=O)c2ccccc21 [ATOVAQUONE]	–	–	–	IC50 (HFF [12]): 0.28 µM
CCCCCN(C)CCC(O)(P(=O)(O)O)P(=O)(O)O [IBANDRONIC ACID]	54.9 µM	0.19	10.4 µM	–
O=P(O)(O)C(NC1CCCCCC1)P(=O)(O)O [INCADRONIC ACID]	39.6 µM	4.19	166 µM	–
O=P(O)(O)C(O)(Cc1cnc2ccccn12)P(=O)(O)O [MINODRONIC ACID]	1.88 µM	–	–	–
O=P(O)(O)C(N1CCCCCC1)P(=O)(O)O [N-(HEXAMETHYLENEIMINO)METHYLENEBISPHOSPHONIC ACID]	89.8 µM	> 12.2	> 1100 µM	–
NCCCCCC(O)(P(=O)(O)O)P(=O)(O)O [NERIDRONIC ACID]	59.7 µM	11.4	680 µM	–
NCCC(O)(P(=O)(O)O)P(=O)(O)O [PAMIDRONIC ACID]	38 µM	4.11	156 µM	–
O=P(O)(O)C(O)(Cc1cccnc1)P(=O)(O)O [RISEDRONIC ACID]	2.4 µM	106	255 µM	–
O=P(O)(O)C(N1CCSCC1)P(=O)(O)O [THIOMORPHOLINOMETHYLENEDIPHOSPHONIC ACID]	161 µM	> 6.73	> 1080 µM	–
O=P(O)(O)C(O)(Cn1ccnc1)P(=O)(O)O [ZOLEDRONIC ACID]	0.79 µM	80.9	63.7 µM	IC50 (HFF [13]): 7.8 µM; IC50 (HFF [14]): 8.3 µM; IC50 (HFF [15]): 7.8 µM
